Measurements taken from ChEMBL document CHEMBL4665726, “Development of a selective HDAC inhibitor aimed at reactivating the HIV latent reservoir” (Bioorg Med Chem Lett, 2020).

Experiments:
[1] = target: T1, Class 1 histone deacetylase (Homo sapiens, UniProt Q13547+O15379+Q92769+Q9BY41); test: Inhibition of Class 1 HDAC in VSV-G-pseudotyped HIV infected human 2C4 cell Jurkat model assessed as reactivation of HIV latency in presence of 5% NHS by fluorescent reporter gene assay
Procedure, shortened: (§1)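 Latently infected Jurkat 2C4 cells (HIV latency model) were tested for reactivation of silenced provirus in parallel at two normal human serum levels: 0.1% and 5%. The paired runs gauge the potency shift from plasma protein binding.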

[2] = target: T1, Class 1 histone deacetylase; test: Inhibition of Class 1 HDAC in VSV-G-pseudotyped HIV infected human 2C4 cell Jurkat model assessed as reactivation of HIV latency in presence of 0.1% NHS by fluorescent reporter gene assay; procedure, shortened: as §1
[3] = target: T2, Histone deacetylase 8 (Homo sapiens, UniProt Q9BY41); test: Inhibition of HDAC8 (unknown origin)
T2 sequence (Q9BY41 whole entry): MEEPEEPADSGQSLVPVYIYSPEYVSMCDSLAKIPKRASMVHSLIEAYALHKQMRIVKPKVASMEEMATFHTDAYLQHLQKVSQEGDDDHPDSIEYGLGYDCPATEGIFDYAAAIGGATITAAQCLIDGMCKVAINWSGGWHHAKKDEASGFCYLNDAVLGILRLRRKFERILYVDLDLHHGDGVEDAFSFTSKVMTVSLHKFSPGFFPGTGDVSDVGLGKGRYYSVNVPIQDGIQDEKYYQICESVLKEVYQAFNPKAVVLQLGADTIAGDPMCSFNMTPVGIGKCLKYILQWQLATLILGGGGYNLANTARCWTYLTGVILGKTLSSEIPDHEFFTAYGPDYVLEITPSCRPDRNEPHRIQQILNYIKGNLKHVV

[4] = target: T3, Protein deacetylase HDAC6 (Homo sapiens, UniProt Q9UBN7); test: Inhibition of HDAC6 (unknown origin)
T3 sequence (Q9UBN7 whole entry): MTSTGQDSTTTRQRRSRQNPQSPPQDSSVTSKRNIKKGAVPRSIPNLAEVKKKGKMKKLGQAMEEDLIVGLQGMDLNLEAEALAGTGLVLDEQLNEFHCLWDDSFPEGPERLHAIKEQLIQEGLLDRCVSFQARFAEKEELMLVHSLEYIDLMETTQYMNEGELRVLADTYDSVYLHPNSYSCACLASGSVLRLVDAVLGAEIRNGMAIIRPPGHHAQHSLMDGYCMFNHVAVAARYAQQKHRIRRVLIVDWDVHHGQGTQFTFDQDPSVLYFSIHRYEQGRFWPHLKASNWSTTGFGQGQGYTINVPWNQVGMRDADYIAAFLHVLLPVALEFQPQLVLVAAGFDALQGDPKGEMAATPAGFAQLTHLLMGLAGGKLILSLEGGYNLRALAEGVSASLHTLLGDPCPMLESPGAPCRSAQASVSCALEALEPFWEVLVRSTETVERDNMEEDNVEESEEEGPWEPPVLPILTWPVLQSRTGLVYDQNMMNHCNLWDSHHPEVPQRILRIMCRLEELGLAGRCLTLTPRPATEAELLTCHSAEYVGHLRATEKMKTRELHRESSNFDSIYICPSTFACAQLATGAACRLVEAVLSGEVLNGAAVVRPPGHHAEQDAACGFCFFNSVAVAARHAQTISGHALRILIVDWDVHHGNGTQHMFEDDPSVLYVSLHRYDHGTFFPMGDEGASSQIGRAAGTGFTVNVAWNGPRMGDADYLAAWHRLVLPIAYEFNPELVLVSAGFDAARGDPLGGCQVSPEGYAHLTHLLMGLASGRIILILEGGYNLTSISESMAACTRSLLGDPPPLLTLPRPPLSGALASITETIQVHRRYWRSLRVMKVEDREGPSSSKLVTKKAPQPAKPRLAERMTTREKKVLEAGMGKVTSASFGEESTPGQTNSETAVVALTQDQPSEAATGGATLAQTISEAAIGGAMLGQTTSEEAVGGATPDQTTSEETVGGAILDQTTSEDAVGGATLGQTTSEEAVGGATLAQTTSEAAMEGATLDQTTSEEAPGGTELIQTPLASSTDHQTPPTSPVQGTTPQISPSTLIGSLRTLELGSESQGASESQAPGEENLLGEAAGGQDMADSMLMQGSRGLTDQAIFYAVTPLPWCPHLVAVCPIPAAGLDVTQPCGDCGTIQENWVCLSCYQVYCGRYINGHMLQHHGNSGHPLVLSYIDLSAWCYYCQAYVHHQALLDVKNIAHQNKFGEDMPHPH

[5] = target: Histone deacetylase 2 (Homo sapiens, UniProt Q92769); test: Inhibition of HDAC2 (unknown origin)
Sequence of Histone deacetylase 2 (Q92769 whole entry): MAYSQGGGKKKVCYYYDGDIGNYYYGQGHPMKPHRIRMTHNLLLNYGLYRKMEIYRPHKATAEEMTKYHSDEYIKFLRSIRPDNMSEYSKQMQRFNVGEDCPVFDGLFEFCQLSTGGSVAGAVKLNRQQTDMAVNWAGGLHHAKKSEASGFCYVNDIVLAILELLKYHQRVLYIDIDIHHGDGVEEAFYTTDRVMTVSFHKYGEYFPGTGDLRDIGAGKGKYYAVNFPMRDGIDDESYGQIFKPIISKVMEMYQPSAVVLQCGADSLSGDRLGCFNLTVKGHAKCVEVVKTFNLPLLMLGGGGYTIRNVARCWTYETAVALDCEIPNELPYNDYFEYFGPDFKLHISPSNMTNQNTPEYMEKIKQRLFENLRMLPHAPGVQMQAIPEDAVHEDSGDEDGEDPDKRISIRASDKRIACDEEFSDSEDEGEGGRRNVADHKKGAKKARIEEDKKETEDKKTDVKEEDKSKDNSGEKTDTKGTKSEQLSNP

[6] = target: Histone deacetylase 3 (Homo sapiens, UniProt O15379); test: Inhibition of HDAC3 (unknown origin)
Sequence of Histone deacetylase 3 (O15379 whole entry): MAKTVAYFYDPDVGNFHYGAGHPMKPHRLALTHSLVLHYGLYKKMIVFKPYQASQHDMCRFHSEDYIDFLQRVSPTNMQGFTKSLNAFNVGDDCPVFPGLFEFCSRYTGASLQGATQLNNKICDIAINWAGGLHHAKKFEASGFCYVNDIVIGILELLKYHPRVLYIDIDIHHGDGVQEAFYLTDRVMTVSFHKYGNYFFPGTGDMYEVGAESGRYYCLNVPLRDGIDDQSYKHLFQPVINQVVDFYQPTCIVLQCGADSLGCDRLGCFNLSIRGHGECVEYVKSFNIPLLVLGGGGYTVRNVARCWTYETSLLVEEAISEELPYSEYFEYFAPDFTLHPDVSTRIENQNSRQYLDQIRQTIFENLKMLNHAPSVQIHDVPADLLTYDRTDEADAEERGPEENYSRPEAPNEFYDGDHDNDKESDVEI

[7] = target: Histone deacetylase 1 (Homo sapiens, UniProt Q13547); test: Inhibition of HDAC1 (unknown origin)
Sequence of Histone deacetylase 1 (Q13547 whole entry): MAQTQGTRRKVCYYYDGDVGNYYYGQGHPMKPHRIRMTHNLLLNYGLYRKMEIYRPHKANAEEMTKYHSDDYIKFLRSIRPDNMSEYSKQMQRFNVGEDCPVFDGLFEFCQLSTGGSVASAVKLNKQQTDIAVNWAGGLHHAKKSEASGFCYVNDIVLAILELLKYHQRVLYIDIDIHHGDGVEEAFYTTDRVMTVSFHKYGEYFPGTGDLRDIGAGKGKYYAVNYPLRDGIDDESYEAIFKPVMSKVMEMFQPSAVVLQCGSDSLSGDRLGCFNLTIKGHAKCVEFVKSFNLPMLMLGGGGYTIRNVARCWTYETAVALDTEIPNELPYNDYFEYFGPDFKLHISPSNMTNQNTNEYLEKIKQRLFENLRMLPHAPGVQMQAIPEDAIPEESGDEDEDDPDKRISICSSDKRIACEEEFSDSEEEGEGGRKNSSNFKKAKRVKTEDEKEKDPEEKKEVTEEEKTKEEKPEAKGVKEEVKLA

[8] = Apparent permeability of the compound; assay type: ADME; details: not told
[9] = Oral bioavailability in Wistar Han rat at 10 mg/kg; assay type: ADME, organism-based; details: in vivo
[10] = Half life in Wistar Han rat at 2 mg/kg, iv or 10 mg/kg, po; assay type: ADME, organism-based; details: in vivo
[11] = Unbound volume of distribution in Wistar Han rat at 2 mg/kg, iv or 10 mg/kg, po; assay type: ADME, organism-based; details: in vivo
[12] = Unbound clearance in Wistar Han rat at 2 mg/kg, iv or 10 mg/kg, po; assay type: ADME, organism-based; details: in vivo

| Compound | EC50 [1] | EC50 [2] | IC50 [3] | IC50 [4] | IC50 [5] | IC50 [6] | IC50 [7] | Papp [8] | bioavailability [9] | half-life [10] | Vdu [11] | CL free [12] |
| --- | --- | --- | --- | --- | --- | --- | --- | --- | --- | --- | --- | --- |
| CCC(=O)CCCCC[C@H](NC(=O)c1ccon1)c1[nH]c(-c2ccc(F)cc2)nc1C#N | 2726 nM | 558 nM | 16.2 µM | > 45 µM | 164 nM | 12.1 nM | 35.6 nM |  |  |  |  |  |
| CCC(=O)CCCCC[C@H](NC(=O)C12CCN(CC1)CC2)c1[nH]c(-c2ccc(F)cc2)nc1C#N | 2207 nM | 1731 nM | 6.93 µM | > 45 µM | 26.9 nM | 2.4 nM | 6.2 nM |  |  |  |  |  |
| CCC(=O)CCCCCC(NC(=O)c1cncs1)c1[nH]c(-c2ccccc2)nc1C(N)=O (stereo unspecified) | 537 nM | 154 nM | 4.7 µM | 16.4 µM | 26.7 nM |  | 7.2 nM |  |  |  |  |  |
| CCC(=O)CCCCC[C@H](NC(=O)[C@H]1CC12CCN(C)CC2)c1[nH]c(-c2ccccc2F)nc1C#N | 1162 nM | 566 nM | 39.6 µM | 22.5 µM | 96 nM | 10.7 nM | 17 nM |  |  |  |  |  |
| CCC(=O)CCCCC[C@H](NC(=O)[C@H]1CC12CCN(C)CC2)c1[nH]c(-c2ccc(-c3cccnc3)cc2)nc1C#N | 55 nM | 77 nM | 12.6 µM | 9.47 µM | 1.7 nM | 0.3 nM | 0.2 nM |  |  |  |  |  |
| CCC(=O)CCCCC[C@H](NC(=O)[C@H]1CC12CCN(C)CC2)c1[nH]c(-c2ccc(F)cc2)nc1C(N)=O | 276 nM | 166 nM | 6.8 µM | 17.6 µM | 6.3 nM | 0.9 nM | 0.6 nM |  |  |  |  |  |
| CCC(=O)CCCCC[C@H](NC(=O)[C@H]1CC12CCN(C)CC2)c1[nH]c(-c2cccnc2OC)nc1C#N | 1669 nM | 2112 nM | 38.1 µM | 17.1 µM | 229 nM | 34.8 nM | 58.9 nM |  |  |  |  |  |
| CCC(=O)CCCCC[C@H](NC(=O)C1CN(C)C1)c1[nH]c(-c2ccc(F)cc2)nc1C#N | 2071 nM | 1564 nM | 19.7 µM | 36.9 µM | 117 nM | 13.8 nM | 25.9 nM |  |  |  |  |  |
| CCC(=O)CCCCC[C@H](NC(=O)CN(C)C)c1[nH]c(-c2ccc(F)cc2)nc1C#N | 3532 nM | 1605 nM | 29.5 µM | 43.3 µM | 219 nM | 26.8 nM | 47.9 nM |  |  |  |  |  |
| CCC(=O)CCCCC[C@H](NC(=O)[C@H]1CC12CCN(CC)CC2)c1[nH]c(-c2ccc(F)cc2)nc1C#N | 259 nM | 161 nM | 9.37 µM | 23.6 µM | 11.7 nM | 1.8 nM | 2.8 nM |  |  |  |  |  |
| CCC(=O)CCCCC[C@H](NC(=O)[C@H]1CC12CCN(C)CC2)c1[nH]c(-c2ccc3nc(C)ccc3c2)nc1C#N | 97 nM | 105 nM | 9.83 µM | 6.3 µM | 1.5 nM | 0.2 nM | 0.3 nM |  |  |  |  |  |
| CCC(=O)CCCCC[C@H](NC(=O)c1cncs1)c1[nH]c(-c2ccc(F)cc2)nc1C#N | 1111 nM | 254 nM | 12.3 µM | > 45 µM | 51.3 nM | 3.1 nM | 10.6 nM |  |  |  |  |  |
| CCC(=O)CCCCCC(NC(=O)c1cncs1)c1[nH]c(-c2ccccc2)nc1C(=O)NCCN(C)C (stereo unspecified) | 853 nM | 1142 nM | 5.34 µM | > 45 µM | 53.1 nM | 4.5 nM | 13.5 nM |  |  |  |  |  |
| CCC(=O)CCCCC[C@H](NC(=O)[C@H]1CC12CCN(C)CC2)c1[nH]c(-c2ccc3nn(C)cc3c2)nc1C#N | 322 nM | 247 nM | 12.4 µM | 9.04 µM | 2.1 nM | 0.3 nM | 0.4 nM |  |  |  |  |  |
| CCC(=O)CCCCC[C@H](NC(=O)[C@H]1CC12CCN(C)CC2)c1[nH]c(-c2cc3ccccc3nc2OC)nc1C#N | 1351 nM | 548 nM | > 45 µM | 8.97 µM | 177 nM | 101 nM | 97.9 nM |  |  |  |  |  |
| CCC(=O)CCCCC[C@H](NC(=O)C1CN(C)C1)c1[nH]c(-c2ccc(F)cc2)nc1C(N)=O | 643 nM | 775 nM | 5.38 µM | 15.9 µM | 34.4 nM | 3.6 nM | 3.5 nM |  |  |  |  |  |
| CCC(=O)CCCCCC(NC(=O)c1cncs1)c1[nH]c(-c2ccccc2)nc1C(=O)NC (stereo unspecified) | 1804 nM | 570 nM | 7.47 µM | 29.2 µM | 91.4 nM | 4.7 nM | 27.6 nM |  |  |  |  |  |
| CCC(=O)CCCCC[C@H](NC(=O)[C@H]1CC12CCN(CC)CC2)c1[nH]c(-c2ccc(F)cc2)nc1C(N)=O | 165 nM | 193 nM | 6.36 µM | 17.5 µM | 5 nM | 0.7 nM | 0.4 nM |  |  |  |  |  |
| CCC(=O)CCCCC[C@H](NC(=O)[C@H]1CC12CCN(C)CC2)c1[nH]c(-c2ccc(F)cc2)nc1C#N | 409 nM | 233 nM |  |  |  |  | 3.8 nM | 1.7 ×10⁻⁶ cm/s | 1% | 240 min | 40 L/kg | 244 mL/min/kg |
| CCC(=O)CCCCCC(NC(=O)c1cncs1)c1[nH]c(-c2ccccc2)nc1C(=O)N1CCOCC1 (stereo unspecified) | 3771 nM | 2729 nM | 16.8 µM | 19 µM | 159 nM | 19.1 nM | 43.6 nM |  |  |  |  |  |
| CCC(=O)CCCCC[C@H](NC(=O)C1CCOCC1)c1[nH]c(-c2ccc(F)cc2)nc1C(N)=O | 1504 nM | 1834 nM | 7.57 µM | 27.9 µM | 73.8 nM | 3.4 nM | 12.3 nM |  |  |  |  |  |
| CCC(=O)CCCCC[C@H](NC(=O)[C@H]1CC12CCN(C)CC2)c1[nH]c(-c2ccc(F)cc2F)nc1C#N | 1260 nM | 1233 nM | 20.7 µM | 14.8 µM | 155 nM | 18.9 nM | 35.2 nM |  |  |  |  |  |
| CCC(=O)CCCCC[C@H](NC(=O)[C@H]1CC12CCN(C)CC2)c1[nH]c(-c2ccc(C(F)(F)F)cc2)nc1C#N | 175 nM | 107 nM | 19.2 µM | 8.25 µM | 15.6 nM | 1.9 nM | 3.7 nM |  |  |  |  |  |
